Measured values published in ChEMBL document CHEMBL1121556, “Structure-activity relationships in a series of newly synthesized 1-amino-substituted ellipticine derivatives” (J Med Chem, 1980).
pIC50: −log10 of the molar value. Each block holds one molecule with its values, some of them ahead of it.

Assays:
[1] = test system: Friend leukemia cells (Mus musculus); experiment: In vitro concentration required for growth inhibition of murine Friend leukemia cell; conditions: read-out: ID50 (the source's name)
[2] = test system: Nucleic Acid; experiment: B app constant towards DNA; assay type: nucleic-acid assay; conditions: Bos taurus
Procedure, shortened: (§1)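 Association constants for DNA binding were derived from absorption changes of calf thymus DNA at 6 × 10^-7 M, expressed as mononucleotide concentration. The buffer was 50 mM Tris-HCl, pH 7.4, with 0.1 M NaCl.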

[3] = test system: Nucleic Acid; experiment: Apparent association constant towards DNA at concentration of 10e-7/M; assay type: nucleic-acid assay; conditions: Bos taurus
Procedure, shortened: as §1

[4] = test system: Nucleic Acid; experiment: Apparent association constant towards DNA at concentration of 1E-7/M; assay type: nucleic-acid assay; conditions: Bos taurus
Procedure, shortened: as §1

[5] = test system: Mus musculus; experiment: In vivo acute toxicity (lethal dose) against mice by intraperitoneal administration; assay type: organism-based; conditions: ip
Procedure, shortened: (§2)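 Mice (ICFW, C3H or B6D2 F1; 6-8 weeks; 22-24 g) in five groups of six. Drug dissolved in acidified saline (equimolar acetic acid) and given as a single ip or iv dose of 2, 5, 10, 25 or 50 mg/kg. Mortality observed over 30 days to set the lethal dose (LD100) and the highest nonlethal dose (LD0).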

[6] = test system: Mus musculus; experiment: In vivo evaluation for the antitumor activity on L1210 leukemia cells at the dose 15 mg/kg administered intraperitoneally 1 day after 10 e5 L1210 leukemia cells and increase in life span;(P<0.01).; assay type: functional; conditions: L1210, ip, 24 h, route intraperitoneal
[7] = test system: Mus musculus; experiment: In vivo acute toxicity (nonlethal dose) against mice by intraperitoneal administration; assay type: organism-based; conditions: ip
Procedure, shortened: as §2

[8] = test system: Mus musculus; experiment: In vivo evaluation for the antitumor activity on L1210 leukemia cells at the dose 15 mg/kg administered intraperitoneally; assay type: functional; conditions: route intraperitoneal
[9] = test system: Mus musculus; experiment: In vivo antitumor activity on L1210 leukemia cells at the dose 15 mg/kg administered intraperitoneally 1 day after 10 e5 L1210 leukemia cells and range of deaths; assay type: functional; conditions: route intraperitoneal
[10] = test system: Nucleic Acid; experiment: Apparent association constant towards DNA at concentration of 10e-7/M.; assay type: nucleic-acid assay; conditions: Bos taurus
Procedure, shortened: as §1

[11] = test system: Mus musculus; experiment: In vivo antitumor activity on L1210 leukemia cells at the dose 5 mg/kg administered intraperitoneally 1 day after 10 e5 L1210 leukemia cells and range of deaths; assay type: functional; conditions: route intraperitoneal
[12] = test system: Mus musculus; experiment: In vivo evaluation of antitumor activity on L1210 leukemia cells at the dose 5 mg/kg administered intraperitoneally 1 day after 10 e5 L1210 leukemia cells and increase in life span;; assay type: functional; conditions: L1210, ip, 24 h, route intraperitoneal
[13] = test system: Mus musculus; experiment: In Vivo antitumor activity on grafted tumor friend cells at the dose 5 mg/kg and decrease in intravenous 10 e 6 cells and median survival time; assay type: functional
Procedure, shortened: (§3)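 Friend tumor cells, 10^6, injected iv into syngeneic mice. Mice randomized in groups of 16. Drug dissolved in acidified saline (equimolar acetic acid) and given as a single iv dose 3 days after inoculation. Median survival time recorded. %ILS = (treated median survival − control median survival)/control median survival × 100.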

[14] = test system: Mus musculus; experiment: In Vivo evaluation for the antitumor activity on grafted tumor friend cells at the dose 5 mg/kg and Increase in the life span; assay type: functional
Procedure, shortened: as §3

[15] = test system: Mus musculus; experiment: In vivo evaluation of antitumor activity on L1210 leukemia cells at the dose 5 mg/kg administered intraperitoneally 1 day after 10 e5 L1210 leukemia cells and Mean survival time; assay type: functional; conditions: route intraperitoneal
[16] = test system: Mus musculus; experiment: In vivo leukemia cells at the dose 2.5 mg/kg administered intraperitoneally 1 day after 10 e5 L1210 leukemia cells and Mean survival time; assay type: functional; conditions: route intraperitoneal
[17] = test system: Mus musculus; experiment: In vivo antitumor activity on L1210 leukemia cells at the dose 2.5 mg/kg administered intraperitoneally 1 day after 10 e5 L1210 leukemia cells and range of deaths; assay type: functional; conditions: route intraperitoneal
[18] = test system: Mus musculus; experiment: In vivo evaluation of antitumor activity on L1210 leukemia cells at the dose 2.5 mg/kg administered intraperitoneally 1 day after 10 e5 L1210 leukemia cells and increase in life span; assay type: functional; conditions: L1210, ip, 24 h, route intraperitoneal
[19] = test system: Mus musculus; experiment: In vivo evaluation of antitumor activity on L1210 leukemia cells at the dose 15 mg/kg administered intraperitoneally 1 day after 10 e5 L1210 leukemia cells and increase in life span; assay type: functional; conditions: L1210, ip, 24 h, route intraperitoneal
[20] = test system: Mus musculus; experiment: In vivo evaluation of antitumor activity on L1210 leukemia cells at the dose 15 mg/kg administered intraperitoneally 1 day after 10 e5 L1210 leukemia cells and Mean survival time; assay type: functional; conditions: route intraperitoneal

SMILES: COc1ccc2[nH]c3c(C)c4cc[n+](C)c(N(C)C)c4cc3c2c1
pIC50 [1]: < 4.00

SMILES: CCN(CC)CCCNc1nccc2c(C)c3[nH]c4ccc(OC)cc4c3cc12
pIC50 [1]: 5.30
K app [4]: 3.15e+07 M⁻¹
LD100 [5]: 30 mg/kg
ILS at 15 mg/kg [6]: 24.6%
Bapp [2]: 0.1
LD0 [7]: 15 mg/kg
MST [8]: 14.3 days
Range of deaths [9]: 19 days

SMILES: COc1ccc2[nH]c3c(C)c4ccnc(NCCCCCCN)c4cc3c2c1
pIC50 [1]: 6.10
Bapp [2]: 0.11
K app [10]: 3.5e+07 M⁻¹

SMILES: COc1ccc2[nH]c3c(C)c4ccnc(NCCCCN)c4cc3c2c1
pIC50 [1]: 5.30
Bapp [2]: 0.13
K app [10]: 4e+07 M⁻¹

SMILES: COc1ccc2[nH]c3c(C)c4ccnc(NCCN)c4cc3c2c1
Range of deaths [11]: 20 days
ILS at 5 mg/kg [12]: 8.7%
pIC50 [1]: 7.00
MST [13]: 10.1 days
LD100 [5]: 10 mg/kg
ILS at 5 mg/kg [14]: 18.8%
Bapp [2]: 0.135
LD0 [7]: 5 mg/kg
K app [3]: 3.3e+07 M⁻¹
MST [15]: 13.8 days

SMILES: Cc1c2ccnc(NCCN(C)C)c2cc2c1[nH]c1ccc(O)cc12
pIC50 [1]: 7.52
MST [16]: 16 days
Range of deaths [17]: 20 days
LD100 [5]: 5 mg/kg
LD0 [7]: 2.5 mg/kg
ILS at 2.5 mg/kg [18]: 26%

SMILES: CCN(CC)CCCC(C)Nc1nccc2c(C)c3[nH]c4ccc(OC)cc4c3cc12 (stereo not drawn)
pIC50 [1]: 6.30
ILS at 15 mg/kg [19]: 8.7%
LD100 [5]: 30 mg/kg
MST [20]: 12.5 days
LD0 [7]: 1.5 mg/kg
Range of deaths [9]: 14 days

SMILES: COc1ccc2[nH]c3c(C)c4ccnc(N5CCCCC5)c4cc3c2c1
pIC50 [1]: 4.52

SMILES: COc1ccc2[nH]c3c(C)c4cc[n+](C)c(Nc5ccccc5)c4cc3c2c1
pIC50 [1]: 5.30

Further molecules by rising pIC50 [1], results first:

pIC50 [1]: 6.10
Bapp [2]: 0.11
K app [3]: 2.8e+07 M⁻¹
SMILES: COc1ccc2[nH]c3c(C)c4ccnc(NCCN(C)C)c4cc3c2c1

pIC50 [1]: 6.30
Bapp [2]: 0.15
K app [10]: 4.5e+07 M⁻¹
SMILES: COc1ccc2[nH]c3c(C)c4ccnc(NCCCCCN)c4cc3c2c1

pIC50 [1]: 6.30
SMILES: COc1ccc2[nH]c3c(C)c4ccnc(NCCCn5ccnc5)c4cc3c2c1

pIC50 [1]: 6.52
SMILES: Cc1c2cc[n+](C)cc2c(C)c2c1[nH]c1ccc(O)cc12 [ELLIPTINIUM]

pIC50 [1]: 6.52
SMILES: Cc1c2ccnc(NCCCN)c2cc2c1[nH]c1ccc(OCc3ccccc3)cc12
